Entries after “also recorded” stand apart in the source; their conditions may differ. Ends that are not written are not given here.
What was measured:
[1] = tested on: SLAIN2 C terminus / full-length CLIP-170; experiment: GST-SLAIN2 pull-down of CLIPs and full-length CLIP-170; type: binding
[2] = tested on: SLAIN2 in 3T3 cells; experiment: siRNA knockdown in mouse 3T3 cells; type: cell-based; details: siRNA 5 nM, 72 h
Summary of the method: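 Mouse Swiss 3T3 cells were cultured in 45% DME, 45% Ham's F10 and 10% FCS. Cells were blocked in interphase with 2 mM thymidine, added 1 d after transfection, for 2 d.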

[3] = biological target: T1, CLIPCG2 (second CAP-Gly domain of CLIP-170) (Homo sapiens, UniProt P30622); experiment: ITC of SLAIN2c with second CAP-Gly domain of CLIP-170; type: binding
T1 sequence (P30622 210-282): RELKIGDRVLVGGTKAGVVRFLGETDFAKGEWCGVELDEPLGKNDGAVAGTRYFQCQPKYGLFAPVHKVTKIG

[4] = biological target: T2, CLIPCG1 (first CAP-Gly domain of CLIP-170) (Homo sapiens, UniProt P30622); experiment: ITC of SLAIN2c with first CAP-Gly domain of CLIP-170; type: binding
T2 sequence (P30622 56-128): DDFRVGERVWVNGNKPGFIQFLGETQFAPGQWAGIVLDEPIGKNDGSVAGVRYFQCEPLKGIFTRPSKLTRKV

[5] = biological target: T3, CLIPCG12 (both CAP-Gly domains of CLIP-170) (Homo sapiens, UniProt P30622); experiment: ITC of SLAIN2c with double CAP-Gly construct of CLIP-170; type: binding
T3 sequence (P30622 48-300): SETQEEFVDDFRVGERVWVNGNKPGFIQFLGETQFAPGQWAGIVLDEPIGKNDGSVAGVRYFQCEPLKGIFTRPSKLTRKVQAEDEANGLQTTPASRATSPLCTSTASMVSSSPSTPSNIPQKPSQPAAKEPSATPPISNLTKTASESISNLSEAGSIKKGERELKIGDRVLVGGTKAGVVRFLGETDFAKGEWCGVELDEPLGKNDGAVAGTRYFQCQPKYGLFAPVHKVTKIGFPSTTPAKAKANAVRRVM

[6] = tested on: p150CG (CAP-Gly domain of dynactin large subunit p150^Glued); experiment: ITC of SLAIN2c with CAP-Gly domain of p150Glued; type: binding, human; details: ITC in PBS, 25°C

Substance: GFP–CLIP-115: full-length rat CLIP-115 [reference compound]
- association with SLAIN2 C terminus [1]: associated with the SLAIN2 C terminus

Substance: SLAIN2 siRNA#2: siRNA target sequence 5′-CUCUAUAGAUAGUGAGUUA-3′ (chemistry not given here)
- depletion of SLAIN2 [2]: efficiently deplete SLAIN2

Substance: SLAIN2c-W576A (GSMKDDSAKDGCY)
- binding by ITC (in words) ([3]; ITC in PBS, 25°C): abrogates binding
- binding by ITC (in words) ([4]; ITC in PBS, 25°C): abrogates binding

Substance: GSMKDDSWKDGCY-OH [SLAIN2c]
- Kd (in words) ([3]; ITC): micromolar range
- Kd (in words) [5]: comparable
- binding by ITC (in words) [6]: only very weak binding; also recorded: more weakly than the two CAP-Gly domains of CLIP-170
- Kd (in words) ([4]; ITC): micromolar range
